Laboratory results taken from the array DNA melting data of Ke et al. (doi:10.1101/2024.01.08.574731).

Legend:
[1] = folding enthalpy; higher = less favourable; fluorescence melt of hairpins on a sequencing array, two-state fit; conditions: sodium 0.088 M
Procedure, shortened: (§1)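 Cy3 signals were normalised both to pre-quench Cy3 and to control constructs. They came from library hairpins carrying annealed Cy3 and quencher oligos on a sequenced MiSeq flow cell, imaged in 50 mM Na-HEPES pH 8.0, 25 mM NaCl, in 2.5 °C steps up to 60 °C. Bootstrapped two-state fits gave melting temperature and folding enthalpy, and four replicates were combined by inverse variance. Fitted temperatures were then raised by 9.35 °C to match UV melts.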

[2] = melting temperature; fluorescence melt of hairpins on a sequencing array, two-state fit, raised by 9.35 °C to match UV melts; conditions: sodium 0.088 M
Procedure, shortened: as §1

Row | Sequence | folding enthalpy [1] | Tm [2]
1 | GGACCAGAAATGGTCC ((((((....)))))) | -43.7 kcal/mol | 63.7 °C
2 | GAGTGGCGAAAGCCCTC (((.(((....)))))) | -16.4 kcal/mol | 51.3 °C
3 | GCACGGCGAAAGCGCTGC (((..((....))..))) | -17.5 kcal/mol | 52 °C
4 | GTCAGTCGAAAGACGGAC (((.(((....))).))) | -33.3 kcal/mol | 56.2 °C
5 | GGTCCAGGAAACCGGACC (((((.(....).))))) | -38.8 kcal/mol | 53.3 °C
6 | GATCAGCGCCCTGATC ((((((....)))))) | -39.5 kcal/mol | 49 °C
7 | GATCAACTCCTTGATC ((((((....)))))) | -36.6 kcal/mol | 44.2 °C
8 | GGACATCCGAAAGGATCC (((..(((....)))))) | -12.6 kcal/mol | 29.3 °C
9 | GTGCACGAAAGTGTCCAC ((((((....)))..))) | -10.8 kcal/mol | 34.8 °C
10 | GATCTTTCTAAGATC ((((((...)))))) | -34.2 kcal/mol | 45.2 °C
11 | GCCCCGCGAAAGCGTAGC ((..(((....)))..)) | -9.13 kcal/mol | 35.8 °C
12 | GATCCTTATAGGATC ((((((...)))))) | -32.5 kcal/mol | 57.4 °C
13 | GGAGTCGAAAGACGATCC ((((((....)))..))) | -12.3 kcal/mol | 46 °C
14 | GCATACGAAAGTAACTGC ((((((....)))..))) | -13.6 kcal/mol | 31.1 °C
15 | GTTAACGAAAGTTCAAC ((((((....))).))) | -12.2 kcal/mol | 26.5 °C
16 | GGACCCGAAAGGGTCTCC ((((((....)))..))) | -7.17 kcal/mol | 58.9 °C
17 | GCTAGTGGAAACATTGGC ((.(.((....)).).)) | -10.7 kcal/mol | 28.2 °C
18 | GTTTATGAAAATAAAC ((((((....)))))) | -33 kcal/mol | 42.4 °C
19 | GCTAAGGAAACTTAGC ((((((....)))))) | -24.6 kcal/mol | 52 °C
20 | GTCCACGAAAGTGAGGAC ((((((....)))..))) | -21.9 kcal/mol | 46.4 °C
21 | GATCTCCTTAGAGATC ((((((....)))))) | -37.1 kcal/mol | 56.4 °C
22 | GATCAACCTCTTGATC ((((((....)))))) | -30.3 kcal/mol | 43.5 °C
23 | GTGCCCGAAAGGGAACAC ((((((....)))..))) | -15.2 kcal/mol | 52.5 °C

Row | Sequence | folding enthalpy [1] | Tm [2]
24 | GCCAACGAAAGTTCGGGC ((((((....)))..))) | -30 kcal/mol | 43.8 °C
25 | ACTTGGAAACAAGT (((((....))))) | -17.8 kcal/mol | 38.4 °C
26 | AAGGAGAAATCCTT (((((....))))) | -8.61 kcal/mol | 27.3 °C
27 | GATCAACGGCTTGATC ((((((....)))))) | -28.7 kcal/mol | 42.4 °C
28 | GTGAGGCGAAAGCCCCAC (((.(((....))).))) | -22.8 kcal/mol | 53.8 °C
29 | GTCCTCGAAAGAGTCGAC ((((((....)))..))) | -12.3 kcal/mol | 32.3 °C
30 | GATCCCGAGTGGGATC ((((((....)))))) | -33.7 kcal/mol | 61.1 °C
31 | GAGGCCGAAAGGCTTCTC ((((((....)))..))) | -19.1 kcal/mol | 54.9 °C
32 | GCAGCGCGAAAGCACGGC ((.(.((....)).).)) | -22.9 kcal/mol | 53.9 °C
33 | GATCCTCCGGAGGATC ((((((....)))))) | -29.5 kcal/mol | 55.1 °C
34 | GGCTTCGAAAGAATGCC ((((((....))).))) | -27.9 kcal/mol | 50.7 °C
35 | GCAGAGGGAAACCTTTGC (((.(((....))).))) | -32.9 kcal/mol | 45.2 °C
36 | GATCCTAGCTAGGATC ((((((....)))))) | -56.9 kcal/mol | 54.1 °C
37 | GCGAGCGAAAGCTATCGC ((((((....)))..))) | -23.3 kcal/mol | 54.6 °C
38 | GGACATGGAAACATATCC (((.(((....))).))) | -21.6 kcal/mol | 30.5 °C
39 | GTGTAGTCGAAAGACCAC (((..(((....)))))) | -19.5 kcal/mol | 42.1 °C
40 | GTCCACGAAAGTGAAGAC ((((((....)))..))) | -23.1 kcal/mol | 40.4 °C
41 | GATCATGCGTATGATC ((((((....)))))) | -39 kcal/mol | 48.3 °C
42 | GCGGTTAGCCGC ((((....)))) | -24.3 kcal/mol | 62.4 °C
43 | GCAGCGCGAAAGCGAGGC ((..(((....)))..)) | -19.2 kcal/mol | 63.8 °C
44 | GATCGTGGAAACACGGTC ((.((((....)))).)) | -29.1 kcal/mol | 52.7 °C
45 | GCCACGCGAAAGCCCGGC (((..((....))..))) | -18.5 kcal/mol | 43.7 °C
46 | GGTTAGCGAAAGCTGACC (((.(((....))).))) | -36.4 kcal/mol | 58.4 °C
